Measurements published in ChEMBL document CHEMBL3868583, “6-Aryl substituted 4-(4-cyanomethyl) phenylamino quinazolines as a new class of isoform-selective PI3K-alpha inhibitors” (Eur J Med Chem, 2016).
Values after ≈ are worked out from the molar mass of the structure shown.

Assays:
[1] = molecular target: T1, Phosphatidylinositol 4,5-bisphosphate 3-kinase catalytic subunit alpha isoform (Homo sapiens, UniProt P42336); test: Inhibition of PI3Kalpha (unknown origin) using diC8 PIP2 as substrate at 0.5 uM after 80 mins by ADP-glo assay
T1 sequence (P42336 whole entry, canonical isoform): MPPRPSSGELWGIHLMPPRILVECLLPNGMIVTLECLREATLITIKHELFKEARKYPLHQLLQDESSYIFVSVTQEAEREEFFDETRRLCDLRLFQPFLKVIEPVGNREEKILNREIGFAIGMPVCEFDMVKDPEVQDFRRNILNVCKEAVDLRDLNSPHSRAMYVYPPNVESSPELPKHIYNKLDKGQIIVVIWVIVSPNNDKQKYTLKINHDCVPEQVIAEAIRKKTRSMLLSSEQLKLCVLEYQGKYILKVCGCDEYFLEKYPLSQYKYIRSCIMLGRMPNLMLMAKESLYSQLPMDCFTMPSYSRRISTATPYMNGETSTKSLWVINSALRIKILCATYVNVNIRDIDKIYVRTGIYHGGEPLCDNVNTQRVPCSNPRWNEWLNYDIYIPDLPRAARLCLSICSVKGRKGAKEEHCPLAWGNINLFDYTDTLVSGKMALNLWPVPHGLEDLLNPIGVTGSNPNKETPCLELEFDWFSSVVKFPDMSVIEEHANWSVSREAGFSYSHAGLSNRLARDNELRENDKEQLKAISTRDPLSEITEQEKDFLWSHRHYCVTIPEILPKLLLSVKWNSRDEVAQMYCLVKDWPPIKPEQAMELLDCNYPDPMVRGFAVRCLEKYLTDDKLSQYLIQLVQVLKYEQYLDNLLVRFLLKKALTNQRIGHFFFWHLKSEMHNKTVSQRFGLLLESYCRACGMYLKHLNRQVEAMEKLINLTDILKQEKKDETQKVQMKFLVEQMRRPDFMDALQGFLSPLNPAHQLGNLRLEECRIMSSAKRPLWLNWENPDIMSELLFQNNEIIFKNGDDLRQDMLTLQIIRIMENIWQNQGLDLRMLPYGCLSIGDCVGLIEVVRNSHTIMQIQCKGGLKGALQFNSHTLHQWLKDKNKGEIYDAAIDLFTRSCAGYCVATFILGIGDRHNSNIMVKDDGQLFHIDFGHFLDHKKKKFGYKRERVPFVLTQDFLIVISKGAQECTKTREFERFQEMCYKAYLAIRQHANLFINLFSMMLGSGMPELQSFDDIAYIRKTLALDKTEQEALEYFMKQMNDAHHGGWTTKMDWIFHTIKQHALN

[2] = Cytotoxicity against human HL60 cells assessed as cell growth inhibition after 48 hrs by MTT assay; assay type: functional; details: HL-60, 48 h
Summary of the method: (§1)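 MTT assay: 3 × 10^3 cells/well seeded, compounds added after 24 h at final […], 48 h exposure. MTT (2.5 mg/mL in PBS) added, formazan dissolved in DMSO, absorbance 570 nm. Viability as % of untreated; three independent experiments, mean ± SD.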

[3] = Cytotoxicity against human A375 cells assessed as cell growth inhibition after 48 hrs by MTT assay; assay type: functional; details: A-375, 48 h; summary of the method: as §1
[4] = Cytotoxicity against human MCF7 cells assessed as cell growth inhibition after 48 hrs by MTT assay; assay type: functional; details: MCF7, 48 h; summary of the method: as §1
[5] = Cytotoxicity against human PANC1 cells assessed as cell growth inhibition after 48 hrs by MTT assay; assay type: functional; details: PANC-1, 48 h; summary of the method: as §1
[6] = Cytotoxicity against human PC3 cells assessed as cell growth inhibition after 48 hrs by MTT assay; assay type: functional; details: PC-3, 48 h; summary of the method: as §1
[7] = molecular target: T1, Phosphatidylinositol 4,5-bisphosphate 3-kinase catalytic subunit alpha isoform; test: Inhibition of PI3Kalpha (unknown origin)
Summary of the method: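 Run by a kinase profiling service. Reaction 80 min. ADP-Glo reagent added for 40 min, then kinase detection buffer for 40 min. Luminescence read.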

[8] = molecular target: T2, Phosphatidylinositol 4,5-bisphosphate 3-kinase catalytic subunit beta isoform (Homo sapiens, UniProt P42338); test: Inhibition of PI3Kbeta (unknown origin)
T2 sequence (P42338 whole entry, canonical isoform): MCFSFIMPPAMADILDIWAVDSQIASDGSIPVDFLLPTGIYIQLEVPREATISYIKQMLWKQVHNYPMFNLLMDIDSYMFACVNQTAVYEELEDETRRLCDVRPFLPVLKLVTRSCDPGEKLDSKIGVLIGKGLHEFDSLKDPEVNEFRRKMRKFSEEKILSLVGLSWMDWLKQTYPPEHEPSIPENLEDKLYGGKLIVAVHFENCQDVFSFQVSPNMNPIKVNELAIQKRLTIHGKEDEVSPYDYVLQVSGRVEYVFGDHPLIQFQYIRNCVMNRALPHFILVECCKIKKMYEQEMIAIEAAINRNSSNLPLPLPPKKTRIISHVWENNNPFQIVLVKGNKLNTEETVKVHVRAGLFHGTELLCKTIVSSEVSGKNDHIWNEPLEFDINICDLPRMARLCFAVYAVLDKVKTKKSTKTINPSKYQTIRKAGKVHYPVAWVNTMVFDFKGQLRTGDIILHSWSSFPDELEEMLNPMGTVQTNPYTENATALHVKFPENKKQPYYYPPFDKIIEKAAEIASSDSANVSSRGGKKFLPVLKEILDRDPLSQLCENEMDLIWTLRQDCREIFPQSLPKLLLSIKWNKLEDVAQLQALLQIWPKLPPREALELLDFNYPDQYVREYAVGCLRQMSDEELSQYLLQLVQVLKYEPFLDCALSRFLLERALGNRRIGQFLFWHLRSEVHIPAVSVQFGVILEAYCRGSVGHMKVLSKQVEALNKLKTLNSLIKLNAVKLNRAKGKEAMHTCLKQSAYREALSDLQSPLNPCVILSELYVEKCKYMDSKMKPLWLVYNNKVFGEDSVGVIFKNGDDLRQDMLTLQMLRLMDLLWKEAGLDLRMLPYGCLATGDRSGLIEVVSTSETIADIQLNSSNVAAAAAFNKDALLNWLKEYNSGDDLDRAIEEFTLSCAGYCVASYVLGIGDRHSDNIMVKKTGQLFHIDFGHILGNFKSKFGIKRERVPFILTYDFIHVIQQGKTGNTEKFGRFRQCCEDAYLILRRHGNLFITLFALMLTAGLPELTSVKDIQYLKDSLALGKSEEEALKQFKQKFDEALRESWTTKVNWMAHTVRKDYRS

[9] = molecular target: T3, Phosphatidylinositol 4,5-bisphosphate 3-kinase catalytic subunit delta isoform (Homo sapiens, UniProt O00329); test: Inhibition of PI3Kdelta (unknown origin)
T3 sequence (O00329 whole entry): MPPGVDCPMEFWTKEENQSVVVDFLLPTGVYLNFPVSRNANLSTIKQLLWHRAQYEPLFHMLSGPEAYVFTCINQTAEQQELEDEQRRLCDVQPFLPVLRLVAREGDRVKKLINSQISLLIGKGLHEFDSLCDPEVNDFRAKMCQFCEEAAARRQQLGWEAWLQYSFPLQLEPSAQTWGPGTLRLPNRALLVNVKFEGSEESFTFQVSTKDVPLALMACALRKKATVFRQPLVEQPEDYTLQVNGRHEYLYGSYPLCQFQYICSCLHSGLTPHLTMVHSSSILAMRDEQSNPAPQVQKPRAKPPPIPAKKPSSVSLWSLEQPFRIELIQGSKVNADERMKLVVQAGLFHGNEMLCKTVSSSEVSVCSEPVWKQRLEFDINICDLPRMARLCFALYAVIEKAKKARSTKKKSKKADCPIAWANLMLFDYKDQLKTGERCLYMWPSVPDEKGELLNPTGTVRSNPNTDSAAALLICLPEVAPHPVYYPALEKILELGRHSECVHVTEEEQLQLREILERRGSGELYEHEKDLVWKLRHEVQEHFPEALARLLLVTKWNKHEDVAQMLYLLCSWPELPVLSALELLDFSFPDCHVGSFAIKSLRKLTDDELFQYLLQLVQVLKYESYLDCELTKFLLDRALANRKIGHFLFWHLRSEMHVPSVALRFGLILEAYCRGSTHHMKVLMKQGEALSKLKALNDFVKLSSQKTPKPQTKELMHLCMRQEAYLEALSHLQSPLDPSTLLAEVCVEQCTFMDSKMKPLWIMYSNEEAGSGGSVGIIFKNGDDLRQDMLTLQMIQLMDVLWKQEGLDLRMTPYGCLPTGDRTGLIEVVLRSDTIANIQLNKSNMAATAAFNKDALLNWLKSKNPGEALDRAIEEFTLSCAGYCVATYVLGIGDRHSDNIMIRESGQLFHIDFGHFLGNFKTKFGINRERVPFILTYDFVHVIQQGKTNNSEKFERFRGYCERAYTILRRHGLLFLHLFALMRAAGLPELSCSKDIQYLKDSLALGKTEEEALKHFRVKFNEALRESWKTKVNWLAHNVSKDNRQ
Summary of the method: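 Substrate was 0.05 mM diC8 PIP2 with 0.01 mM ATP, and the kinase reaction ran 120 min. ADP produced was read by ADP-Glo luminescence: 40 min with ADP-Glo reagent, then 40 min with detection buffer.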

[10] = molecular target: T4, Phosphatidylinositol 4,5-bisphosphate 3-kinase catalytic subunit gamma isoform (Homo sapiens, UniProt P48736)
T4 sequence (P48736 whole entry, canonical isoform): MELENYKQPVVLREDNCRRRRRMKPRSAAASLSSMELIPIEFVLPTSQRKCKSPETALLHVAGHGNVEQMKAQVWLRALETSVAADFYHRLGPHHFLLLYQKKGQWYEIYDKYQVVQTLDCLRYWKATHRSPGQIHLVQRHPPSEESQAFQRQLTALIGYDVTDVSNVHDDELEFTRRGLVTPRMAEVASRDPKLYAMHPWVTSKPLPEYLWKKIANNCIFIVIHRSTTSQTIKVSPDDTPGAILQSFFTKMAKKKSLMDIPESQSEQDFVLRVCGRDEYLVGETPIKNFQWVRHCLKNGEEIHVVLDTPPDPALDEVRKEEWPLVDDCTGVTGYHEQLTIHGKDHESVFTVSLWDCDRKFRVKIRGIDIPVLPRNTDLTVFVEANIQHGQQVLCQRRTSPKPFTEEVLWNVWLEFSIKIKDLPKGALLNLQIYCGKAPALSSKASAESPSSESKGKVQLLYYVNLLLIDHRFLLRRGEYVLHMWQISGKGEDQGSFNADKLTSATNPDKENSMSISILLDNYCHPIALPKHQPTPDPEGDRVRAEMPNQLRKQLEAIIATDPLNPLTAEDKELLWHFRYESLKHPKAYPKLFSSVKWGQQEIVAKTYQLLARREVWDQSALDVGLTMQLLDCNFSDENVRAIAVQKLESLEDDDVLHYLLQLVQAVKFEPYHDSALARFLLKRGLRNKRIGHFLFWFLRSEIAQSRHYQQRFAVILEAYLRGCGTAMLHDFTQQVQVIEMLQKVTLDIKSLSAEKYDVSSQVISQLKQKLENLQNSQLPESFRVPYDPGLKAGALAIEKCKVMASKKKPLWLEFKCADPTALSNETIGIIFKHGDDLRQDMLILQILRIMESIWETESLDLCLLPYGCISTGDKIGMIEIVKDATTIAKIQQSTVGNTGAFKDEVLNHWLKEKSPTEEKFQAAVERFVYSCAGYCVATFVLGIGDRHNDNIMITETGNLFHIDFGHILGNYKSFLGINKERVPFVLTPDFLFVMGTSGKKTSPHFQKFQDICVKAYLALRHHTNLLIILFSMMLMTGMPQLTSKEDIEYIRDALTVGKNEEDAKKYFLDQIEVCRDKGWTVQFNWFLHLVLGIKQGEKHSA

[11] = molecular target: T1, Phosphatidylinositol 4,5-bisphosphate 3-kinase catalytic subunit alpha isoform; test: Inhibition of PI3Kalpha (unknown origin) using diC8 PIP2 as substrate after 80 mins by ADP-glo assay
[12] = molecular target: T2, Phosphatidylinositol 4,5-bisphosphate 3-kinase catalytic subunit beta isoform; test: Inhibition of PI3Kbeta (unknown origin) using diC8 PIP2 as substrate after 60 mins by ADP-glo assay
[13] = molecular target: T3, Phosphatidylinositol 4,5-bisphosphate 3-kinase catalytic subunit delta isoform; test: Inhibition of PI3Kdelta (unknown origin) using diC8 PIP2 as substrate after 120 mins by ADP-glo assay
Summary of the method: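 Delta isoform reacted 120 min in glycine-NaOH pH 8.5 buffer (50 mM KCl, 2.5 mM MgCl2, 1 mM DTT, 0.05% CHAPS) with 0.01 mM ATP and 0.05 mM diC8 PIP2; ADP formed detected by ADP-Glo (40 min) plus detection buffer (40 min) luminescence. Dundee profiling centre.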

[14] = molecular target: T4, Phosphatidylinositol 4,5-bisphosphate 3-kinase catalytic subunit gamma isoform; test: Inhibition of PI3Kgamma (unknown origin) using diC8 PIP2 as substrate after 75 mins by ADP-glo assay
Homo sapiens [15] = species on record: Homo sapiens; test: Selectivity ratio of IC50 for PI3Kdelta (unknown origin) to IC50 for PI3Kalpha (unknown origin)
Homo sapiens [16] = species on record: Homo sapiens; test: Selectivity ratio of IC50 for PI3Kgamma (unknown origin) to IC50 for PI3Kalpha (unknown origin)
Homo sapiens [17] = species on record: Homo sapiens; test: Selectivity ratio of IC50 for PI3Kbeta (unknown origin) to IC50 for PI3Kalpha (unknown origin)
[18] = Thermodynamic equilibrium solubility of compound in water up to 300 ug after 4 hrs by UV absorbance method; assay type: physicochemical; details: read-out: Therm_solubility
Summary of the method: (§2)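 Methanol stock evaporated in wells to give 1–300 µg solid; 200 µl medium (water, PBS, SGF or SIF) added, shaken 300 rpm 4 h at 25 ± 1 °C, equilibrated overnight, centrifuged; supernatant UV absorbance at λmax; saturation point from concentration–absorbance curve; triplicate.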

[19] = Thermodynamic equilibrium solubility of compound in PBS up to 300 ug after 4 hrs by UV absorbance method; assay type: physicochemical; details: read-out: Therm_solubility; summary of the method: as §2
[20] = Thermodynamic equilibrium solubility of compound in simulated gastric fluid up to 300 ug after 4 hrs by UV absorbance method; assay type: ADME; details: read-out: Therm_solubility; summary of the method: as §2
[21] = Thermodynamic equilibrium solubility of compound in simulated intestinal fluid up to 300 ug after 4 hrs by UV absorbance method; assay type: ADME; details: read-out: Therm_solubility; summary of the method: as §2

Row | SMILES | inhibition [1] [%] | GI50 [2] [µM] | GI50 [3] [µM] | GI50 [4] [µM] | GI50 [5] [µM] | GI50 [6] [µM] | Ratio IC50 (Homo sapiens [15]) | Ratio IC50 (Homo sapiens [17]) | other results
1 | CC(=O)Nc1cccc(-c2ccc3ncnc(Nc4ccc(CC#N)cc4)c3c2)c1 | 16.4 | 32 | 24 | 23 | 40 | 27 |  |  | 
2 | N#CCc1ccc(Nc2ncnc3ccc(-c4cc5ccccc5o4)cc23)cc1 | 29.8 | 17 | 10 | 9 | 28 | 8 |  |  | 
3 | N#CCc1ccc(Nc2ncnc3ccc(-c4ccccc4C=O)cc23)cc1 | 1.3 | 42 | 39 | 91 | 90 | 21 |  |  | 
4 | Nc1nc2cc(-c3ccc4ncc(C(=O)N5CCOCC5)n4c3)ccc2o1 [SERABELISIB] |  |  |  |  |  |  |  |  | IC50 [7]: 0.015 µM; IC50 [8]: 4.5 µM; IC50 [9]: 13.9 µM; IC50 [10]: 1.9 µM
5 | N#CCc1ccc(Nc2ncnc3ccc(-c4cccc5c4oc4ccccc45)cc23)cc1 | 1.5 | 12 | 36 | 27 | 31 | 16 |  |  | 
6 | N#CCc1ccc(Nc2ncnc3ccc(-c4ccccc4)cc23)cc1 | 36.8 | 23 | 38 | 14 | 38 | 26 | > 21 | > 21 | IC50 [11]: 0.475 µM; IC50 [12]: > 10 µM; IC50 [13]: > 10 µM; IC50 [14]: 6.95 µM; Ratio IC50 (Homo sapiens [16]): 14.6
7 | N#CCc1ccc(Nc2ncnc3ccc(-c4ccc5ccccc5c4)cc23)cc1 | 8.2 | 25 | 31 | 16 | 48 | 22 |  |  | 
8 | CCOc1ccc(-c2ccc(-c3ccc4ncnc(Nc5ccc(CC#N)cc5)c4c3)cc2)cc1 |  | 16 | 30 | 26 | 33 | 17 |  |  | 
9 | COc1cc2ncnc(Nc3ccc(CC#N)cc3)c2cc1OC |  | 47 | 19 | 40 | 55 | 34 |  |  | IC50 [11]: 47 µM; IC50 [12]: 19 µM; IC50 [13]: 55 µM; IC50 [14]: 40 µM
10 | N#CCc1ccc(Nc2ncnc3ccc(-c4ccc(F)cc4F)cc23)cc1 | 17 | 7 | 9 | 10 | 21 | 28 |  |  | 
11 | N#CCc1ccc(Nc2ncnc3ccc(-c4cc5ccccc5s4)cc23)cc1 | 2.7 | 14 | 14 | 8 | 24 | 13 |  |  | 
12 | Cc1ccccc1-c1ccc2ncnc(Nc3ccc(CC#N)cc3)c2c1 | 4.1 | 36 | 32 | > 100 | 68 | 38 |  |  | 
13 | N#CCc1ccc(Nc2ncnc3ccc(-c4ccncc4)cc23)cc1 | 45.6 | 32 | 35 | 32 | 39 | 76 | > 14.2 | > 14.2 | Ratio IC50 (Homo sapiens [16]): 0.5
14 | C=Cc1ccc(-c2ccc3ncnc(Nc4ccc(CC#N)cc4)c3c2)cc1 | 36.4 | 16 | 27 | 11 | 32 | 34 | 1 | 1 | 
15 | N#CCc1ccc(Nc2ncnc3ccc(-c4ccc5c(c4)OCO5)cc23)cc1 | 48.6 | 27 | 24 | 34 | 33 | 7 | > 31.1 | > 31.1 | Ratio IC50 (Homo sapiens [16]): 0.6
16 | N#CCc1ccc(Nc2ncnc3ccc(-c4cccc(O)c4)cc23)cc1 | 69.9 | 24 | 28 | 15 | 36 | 37 | 2.3 | 5.8 | Ratio IC50 (Homo sapiens [16]): 16; solubility thermodynamic at 4 h [18]: 5 µg/mL (≈ 14.2 µM); solubility thermodynamic at 4 h [19]: 5 µg/mL (≈ 14.2 µM); solubility thermodynamic at 4 h [20]: 125 µg/mL (≈ 355 µM); solubility thermodynamic at 4 h [21]: 5 µg/mL (≈ 14.2 µM)
17 | N#CCc1ccc(Nc2ncnc3ccc(-c4ccc(-c5ccccc5)cc4F)cc23)cc1 | 20.3 | 16 | 32 | 13 | 33 | 14 |  |  | 
18 | N#CCc1ccc(Nc2ncnc3ccc(-c4cccc5c4sc4ccccc45)cc23)cc1 |  | 31 | 34 | 34 | 33 | 18 |  |  | 
19 | N#CCc1ccc(Nc2ncnc3ccc(-c4ccc5c(c4)OCCO5)cc23)cc1 | 33 | 21 | 27 | 34 | 32 | 34 | > 29.2 | > 29.2 | Ratio IC50 (Homo sapiens [16]): 4
20 | N#CCc1ccc(Nc2ncnc3ccc(-c4cccc([N+](=O)[O-])c4)cc23)cc1 | 38.1 | 15 | 23 | 12 | 7 | 29 | > 22.2 | > 22.2 | Ratio IC50 (Homo sapiens [16]): 1.9
21 | CC(=O)c1ccc(-c2ccc3ncnc(Nc4ccc(CC#N)cc4)c3c2)cc1 | 44 | 28 | 32 | 45 | 13 | 24 | > 37 | > 37 | Ratio IC50 (Homo sapiens [16]): 0.5
22 | N#CCc1ccc(Nc2ncnc3ccc(-c4ccc(-c5ccccc5)cc4)cc23)cc1 |  | 16 | 13 | 29 | 30 | 10 |  |  | 
23 | N#CCc1ccc(Nc2ncnc3ccc(-c4cnc5ccccc5c4)cc23)cc1 |  | 44 | 89 | 32 | 90 | 23 |  |  | 
24 | N#CCc1ccc(Nc2ncnc3ccc(-c4ccc(OCc5ccc(F)cc5)cc4)cc23)cc1 | 11 | 14 | 16 | 12 | 13 | 13 |  |  | 
